Reference: ChEMBL document CHEMBL1909603, “Synthesis of novel N-(2-hydroxy-2-p-tolylethyl)-amide and N-(2-oxo-2-p-tolylethyl)-amide derivatives and their antidyslipidemic and antioxidant activity” (2011)

Tests used:
Assay type in all cases: functional
[1] = tested on: Rattus norvegicus; assay: Antihyperlipidemic activity in Charles Foster rat assessed as reduction of triton WR-1339-induced plasma triglyceride level at 100 mg/kg, po after 18 hrs; set-up: scale not given: the % may be the effect or the level left
Outline: (§1)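 Male Charles Foster rats (100–150 g), six per group. Triton WR-1339 400 mg/kg ip with simultaneous oral dosing at 100 mg/kg, given as a gum acacia (0.2% w/v) suspension in water. Diet was withdrawn. Vehicle went to the control and triton groups. At 18 h, under thiopentone anaesthesia, retro-orbital blood was taken into EDTA and spun at 4 °C. Plasma diluted 1:3 in saline. TC, TG and PL measured by enzymatic kits. Mean SD.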

[2] = tested on: Rattus norvegicus; assay: Antihyperlipidemic activity in Charles Foster rat assessed as reduction of triton WR-1339-induced plasma phospholipid level at 100 mg/kg, po after 18 hrs; set-up: scale not given: the % may be the effect or the level left; outline: as §1
[3] = tested on: Rattus norvegicus; assay: Antihyperlipidemic activity in Charles Foster rat assessed as reduction of triton WR-1339-induced plasma post heparin lipolytic activity assessed per mL of plasma at 100 mg/kg, po after 18 hrs; set-up: scale not given: the % may be the effect or the level left
Outline: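 Male Charles Foster rats (100–150 g), six per group. Triton WR-1339 400 mg/kg ip together with an oral 100 mg/kg dose in gum acacia suspension. Diet was withdrawn and vehicle controls were included. At 18 h, EDTA plasma was taken from retro-orbital blood. Post-heparin lipolytic activity was measured spectrophotometrically as nmol free fatty acid formed/h/ml plasma. Mean SD.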

[4] = tested on: Rattus norvegicus; assay: Antihyperlipidemic activity in Charles Foster rat assessed as reduction of triton WR-1339-induced plasma protein level at 100 mg/kg, po after 18 hrs; set-up: scale not given: the % may be the effect or the level left
[5] = tested on: Rattus norvegicus; assay: Antihyperlipidemic activity in Charles Foster rat assessed as reduction of triton WR-1339-induced plasma total cholesterol level at 100 mg/kg, po after 18 hrs; set-up: scale not given: the % may be the effect or the level left; outline: as §1
[6] = Antioxidant activity assessed as xanthine-xanthine oxidase generated superoxide anion scavenging at 200 mg/ml after 30 mins by NBT reduction assay
Outline: (§2)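 Enzymic superoxide generation with xanthine, xanthine oxidase (0.04 U) and nitroblue tetrazolium in 100 mM phosphate buffer pH 8.2, with or without sample. Incubated at 37 °C for 30 min, then stopped with glacial acetic acid. Formazan read at 560 nm. Percent inhibition calculated using ε 7.2 × 10³ M/cm.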

[7] = Antioxidant activity assessed as hydroxyl radical scavenging activity by measuring malondialdehyde formation at 200 mg/ml after 90 mins by thiobarbituric acid method
Outline: (§3)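 Non-enzymic hydroxyl radical generation: deoxyribose 2.8 mM, FeSO4 2 mM, sodium ascorbate 2.0 mM and H2O2 2.8 mM in 50 mM KH2PO4 pH 7.4, with or without sample. Incubated at 37 °C for 90 min alongside reference samples and reagent blanks. MDA measured spectrophotometrically by the thiobarbituric acid method.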

[8] = Antioxidant activity assessed as xanthine-xanthine oxidase generated superoxide anion scavenging at 100 mg/ml after 30 mins by NBT reduction assay; outline: as §2
[9] = Antioxidant activity assessed as hydroxyl radical scavenging activity by measuring malondialdehyde formation at 100 mg/ml after 90 mins by thiobarbituric acid method; outline: as §3
[10] = Antioxidant activity against microsomal lipid peroxidation assessed as malondialdehyde formation at 100 mg/ml after 90 mins by thiobarbituric acid method
[11] = Antioxidant activity against microsomal lipid peroxidation assessed as malondialdehyde formation at 200 mg/ml after 90 mins by thiobarbituric acid method

| Structure (SMILES) | Activity [1] [%] | Activity [2] [%] | Activity [3] [%] | Activity [4] [%] | Activity [5] [%] | Activity [6] [%] | Activity [7] [%] | Activity [8] [%] | Activity [9] [%] | Activity [10] [%] | Activity [11] [%] |
| --- | --- | --- | --- | --- | --- | --- | --- | --- | --- | --- | --- |
| Cc1ccc(C(O)CNC(=O)/C=C/c2ccc(Cl)c(Cl)c2)cc1 (racemic) | 14 | 13 | 14 | 15 | 16 |  |  |  |  |  |  |
| Cc1ccc(C)c(OCCCC(C)(C)C(=O)O)c1 [GEMFIBROZIL] | 31 | 36 | 23 | 31 | 33 |  |  |  |  |  |  |
| Oc1ncnc2[nH]ncc12 |  |  |  |  |  | 69 |  |  |  |  |  |
| Cc1ccc(C(O)CNC(=O)c2ccc(Cl)c([N+](=O)[O-])c2)cc1 (racemic) | 11 | 7 | 8 | 11 | 5 |  |  |  |  |  |  |
| Cc1ccc(C(=O)CNC(=O)c2cccnc2)cc1 | 2 | 6 | 6 | 4 | 4 |  |  |  |  |  |  |
| OC[C@@H](O)[C@@H](O)[C@H](O)[C@H](O)CO |  |  |  |  |  |  | 45 |  |  |  |  |
| COc1cc(/C=C/C(=O)NCC(O)c2ccc(C)cc2)ccc1O (mixture of isomers) | 23 | 22 | 21 | 21 | 24 | 32 | 27 | 21 | 18 | 19 | 23 |
| COc1ccc(CC(=O)NCC(=O)c2ccc(C)cc2)cc1OC | 12 | 14 | 12 | 14 | 10 |  |  |  |  |  |  |
| Cc1ccc(C(=O)CNC(=O)Cc2cccnc2)cc1 | 5 | 7 | 8 | 7 | 7 |  |  |  |  |  |  |
| Cc1ccc(C(=O)CNC(=O)/C=C/c2ccc(OS(=O)(=O)c3ccc(C)cc3)cc2)cc1 | 4 | 9 | 7 | 6 | 7 |  |  |  |  |  |  |
| Cc1ccc(C(O)CNC(=O)/C=C/c2ccc(O)cc2)cc1 (mixture of isomers) | 9 | 9 | 7 | 8 | 7 |  |  |  |  |  |  |
| Cc1ccc(C(=O)CNC(=O)Cc2ccc(F)cc2)cc1 | 11 | 15 | 6 | 19 | 14 |  |  |  |  |  |  |
| COc1ccc([C@@H](O)CNC(=O)/C=C/c2ccccc2)cc1 [AEGELINE] | 22 | 23 | 14 | 24 | 24 | 25 | 22 | 19 | 18 |  |  |
| Cc1ccc(C(=O)CNC(=O)/C=C/c2ccc(O)cc2)cc1 | 21 | 23 | 19 | 20 | 22 | 31 | 29 | 17 | 17 | 22 | 29 |
| Cc1ccc(C(O)CNC(=O)/C=C/c2ccccc2O)cc1 (mixture of isomers) | 9 | 7 | 5 | 8 | 8 |  |  |  |  |  |  |
| Cc1ccc(C(=O)CNC(=O)/C=C/c2ccc(Cl)c(Cl)c2)cc1 | 12 | 12 | 6 | 13 | 12 |  |  |  |  |  |  |
| Cc1ccc(C(O)CNC(=O)Cc2cccnc2)cc1 (racemic) | 25 | 22 | 19 | 23 | 23 | 31 | 29 | 17 | 17 | 22 | 29 |
| Cc1ccc(C(=O)CNC(=O)/C=C/c2ccccc2O)cc1 | 9 | 10 | 10 | 8 | 11 |  |  |  |  |  |  |
| Cc1ccc(C(=O)CNC(=O)c2ccc(Cl)c([N+](=O)[O-])c2)cc1 | 9 | 5 | 8 | 9 | 4 |  |  |  |  |  |  |
| COc1cc(/C=C/C(=O)NCC(=O)c2ccc(C)cc2)ccc1O | 10 | 6 | 13 | 10 | 5 |  |  |  |  |  |  |
| Cc1ccc(C(=O)CNC(=O)CCc2cccnc2)cc1 | 22 | 24 | 20 | 21 | 24 | 31 | 33 | 24 | 19 | 19 | 29 |
| Cc1c(C)c2c(c(C)c1O)CC[C@@](C)(CCC[C@H](C)CCC[C@H](C)CCCC(C)C)O2 |  |  |  |  |  |  |  |  |  |  | 63 |
